Test results reported in ChEMBL document CHEMBL4513216, “Probing the Open Global Health Chemical Diversity Library for Multistage-Active Starting Points for Next-Generation Antimalarials” (ACS Infect Dis, 2020).

assay: Toxicity liver stage against HepG2, at 10uM; format: cell-based; set-up: test concentration 10 uM, cell line HepG2-A16-CD81EGFP; settings: human, HepG2-A16-CD81EGFP cells; read-out: INHIBITION
In short: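 Uninfected HepG2-A16-CD81EGFP cells, 3 × 10^3 per well, 1536-well, plated on prespotted compound at 10 μM final, parasite-free screening media added to match infected plates; puromycin 10 μM positive, DMSO 0.5% negative; run in parallel with 48 h PbLuc assay at 37 °C, 5% CO2; viability by CellTiter-Glo luminescence, normalized to controls.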

Q: With CN1CCOC[C@H]1c1nc(-c2ccncc2)c[nH]1 as the molecule, how does the cytotoxicity at 10 µM read?
A: 2.23%

Q: For Cc1nc(N2CCN(C)CC2)ncc1C(=O)N1CCCCCC1, which cytotoxicity at 10 µM is on record?
A: -3.48%

Q: With COc1ccc2c(c1)CN(Cc1ccco1)C(=O)CCN2CC(C)(C)O as the molecule, how does the cytotoxicity at 10 µM read?
A: -7.08%

Q: For Cc1cccc2c1ccn2CC(=O)NC[C@@H]1CCCN2CCCC[C@H]12, which cytotoxicity at 10 µM is on record?
A: 3.14%

Q: Which cytotoxicity at 10 µM does the source give for COc1ccc(-c2n[nH]c(C)c2CC(=O)NCC2CCOCC2)cc1 here?
A: -4.28%

Q: With CSc1ccc(C2SCC(=O)Nc3c2c(=O)[nH]n3C2CCOCC2)cc1 (stereo not given) as the molecule, how does the cytotoxicity at 10 µM read?
A: -14.9%

Q: For CN(C)c1ncc(NS(=O)(=O)c2ccc(OC(F)(F)F)cc2)cn1, which cytotoxicity at 10 µM is on record?
A: 11.9%

Q: Which cytotoxicity at 10 µM does the source give for Cc1cccc(C(=O)N2CCN(c3ccc(-n4cccc4)nn3)CC2)c1 here?
A: 67.1%

Q: Which cytotoxicity at 10 µM does the source give for O=c1[nH]c2c(c(=O)n1C1CCCCC1)CCC2NCc1ccccc1 (stereo not given) here?
A: -5.43%

Q: For COc1ccc2c(c1)OC1(CCN(Cc3ccc(F)cc3)CC1)CC2=O, which cytotoxicity at 10 µM is on record?
A: 9.09%

Q: Which cytotoxicity at 10 µM does the source give for Cn1nc(C(=O)N2CCOCC2)cc1C(=O)Nc1c(Cl)cccc1Cl here?
A: 12%

Q: Which cytotoxicity at 10 µM does the source give for CCC(C)(C)n1nnnc1C(c1cccs1)N1CCc2ccccc2C1 (stereo not given) here?
A: 0.237%

Q: For CN(C)c1ccc(C(=O)N2CCC(c3cc4cnccc4[nH]3)CC2)cc1, which cytotoxicity at 10 µM is on record?
A: 1.12%

Q: Which cytotoxicity at 10 µM does the source give for Nc1nccc(C2CCCCN2Cc2cccc(F)c2)n1 (stereo not given) here?
A: -4%

Q: With CCOCCCNCc1cc2c(C)cc(C)cc2n2c(=O)n(C)nc12 as the molecule, how does the cytotoxicity at 10 µM read?
A: -4%

Q: For Cc1cc(C(=O)N2CCCC2c2nc(O)cc(C(C)C)n2)on1 (stereo not given), which cytotoxicity at 10 µM is on record?
A: -3.42%

Q: With CC(C)N1CCCC(Cc2cncc(Br)c2)CC1 (stereo not given) as the molecule, how does the cytotoxicity at 10 µM read?
A: -7.5%

Q: For CNc1cncc(C2CCCN2Cc2ccn(C)n2)n1 (stereo not given), which cytotoxicity at 10 µM is on record?
A: -6.88%

Q: For Cc1ccc(C(=O)N2CCC(O)(CN3CCc4ccccc4C3)C2)s1 (stereo not given), which cytotoxicity at 10 µM is on record?
A: -1.61%

Q: Which cytotoxicity at 10 µM does the source give for CN(c1ccncn1)C1CC2(CCN(C(=O)Cc3cccs3)C2)C1 (stereo not given) here?
A: -5.97%

Q: Which cytotoxicity at 10 µM does the source give for CC(Sc1nncn1C)C(=O)NCCCOc1ccc(F)cc1 (stereo not given) here?
A: -49.2%

Q: With CC1CCCCN1C(=O)CCc1nnc(-c2ccccc2)o1 (stereo not given) as the molecule, how does the cytotoxicity at 10 µM read?
A: -4.65%

Q: With Cc1nc(CN(C)c2nccc(N(C)C)n2)cs1 as the molecule, how does the cytotoxicity at 10 µM read?
A: -9.86%

Q: For O=C(c1ccccn1)N1CCN(C(c2ccccc2)C(F)(F)F)CC1 (stereo not given), which cytotoxicity at 10 µM is on record?
A: -8.18%

Q: For COCC(C)N1CCN(CCc2ccc3c(c2)CCO3)CC1 (stereo not given), which cytotoxicity at 10 µM is on record?
A: 4.16%

Q: For Clc1ccc2c(c1)C=C(CNC1CCc3ncnn3C1)CO2 (stereo not given), which cytotoxicity at 10 µM is on record?
A: -1.19%

Q: With CC1CN(C(=O)c2cnn(-c3ccccn3)c2C(C)C)CC(C)(C)O1 (stereo not given) as the molecule, how does the cytotoxicity at 10 µM read?
A: -3.09%

Q: Which cytotoxicity at 10 µM does the source give for COCCNc1nnc(S(=O)(=O)CCC(C)(C)C#N)s1 here?
A: 10.7%

Q: With CCC(CNC(=O)CNC(C)=O)Oc1cccc(F)c1 (stereo not given) as the molecule, how does the cytotoxicity at 10 µM read?
A: -43.6%

Q: For CCc1noc(C(C)N(C)Cc2cc(Br)ccc2OC)n1 (stereo not given), which cytotoxicity at 10 µM is on record?
A: -5.04%

Q: With Cc1noc(C(C)N2CCN(c3ncnc4ccccc34)CC2)n1 (stereo not given) as the molecule, how does the cytotoxicity at 10 µM read?
A: 17.7%

Q: With Cc1ccc(C(=O)N2CCOC3(CCCC3)C2)c(=O)[nH]1 as the molecule, how does the cytotoxicity at 10 µM read?
A: 7.87%

Q: Which cytotoxicity at 10 µM does the source give for COc1cc(C2(C(=O)NC3CCN(C4CC4)CC3)CC2)ccc1C here?
A: 5.16%

Q: With CC(=O)Nc1nc(CN(C)CC2CCCN2c2cccnn2)cs1 (stereo not given) as the molecule, how does the cytotoxicity at 10 µM read?
A: 15.1%

Q: With CC(C)CNC(=O)c1cc(Br)c2c(c1)OCCO2 as the molecule, how does the cytotoxicity at 10 µM read?
A: 6.7%

Q: With O=C(NCc1ccccc1CN1CCC(O)CC1)Nc1ccccn1 as the molecule, how does the cytotoxicity at 10 µM read?
A: 8.52%

Q: Which cytotoxicity at 10 µM does the source give for CCc1cnc(CN(C)C(=O)Nc2cnn(CC3CCCO3)c2)s1 (stereo not given) here?
A: 4.03%

Q: Which cytotoxicity at 10 µM does the source give for CCCS(=O)(=O)CCSc1cccc(C#N)c1 here?
A: -3.85%

Q: With CC(CNC(=O)c1ccc(Cl)cc1F)N1CCCC1 (stereo not given) as the molecule, how does the cytotoxicity at 10 µM read?
A: -3.85%

Q: With Cc1ccc(S(=O)(=O)NCCCN2CCC(O)CC2)cc1Cl as the molecule, how does the cytotoxicity at 10 µM read?
A: 8.68%

Q: Which cytotoxicity at 10 µM does the source give for O=C(CCCOc1ccccc1F)NCCCC(=O)Nc1cn[nH]c1 here?
A: -11.1%

Q: With Cc1cc(C)n(CC2CCCN2C(=O)c2ccc3c(c2)COC3)n1 (stereo not given) as the molecule, how does the cytotoxicity at 10 µM read?
A: 1.85%

Q: With Cc1ccoc1C(=O)NCCOc1ncc(Cl)cc1Cl as the molecule, how does the cytotoxicity at 10 µM read?
A: 3.02%

Q: With Cc1ccc(NS(=O)(=O)c2cnn(Cc3ccccc3)c2)c(C(=O)O)c1 as the molecule, how does the cytotoxicity at 10 µM read?
A: -2.41%

Q: For Cn1cc(C(O)CNC(=O)c2ccc(F)cc2Cl)cn1 (stereo not given), which cytotoxicity at 10 µM is on record?
A: 0.055%

Q: Which cytotoxicity at 10 µM does the source give for CCCN(Cc1ccc(C#N)cc1)Cc1nnsc1Cl here?
A: -58.4%

Q: With CCn1cc(NC(=O)c2cccc(OCC(F)(F)F)n2)cn1 as the molecule, how does the cytotoxicity at 10 µM read?
A: -9.43%

Q: Which cytotoxicity at 10 µM does the source give for NC(=O)CCN(C(=O)c1cccc2c1OCO2)c1ccccc1 here?
A: -16.5%

Q: For CCOc1ccc(C#N)cc1NCc1cc(C)on1, which cytotoxicity at 10 µM is on record?
A: -60.8%

Q: With COc1ccccc1C1(CNCc2cccc(O)c2)CCOCC1 as the molecule, how does the cytotoxicity at 10 µM read?
A: 9.18%

Q: With CC(CNC(=O)c1c[nH]nn1)Oc1ccc(Cl)cc1 (stereo not given) as the molecule, how does the cytotoxicity at 10 µM read?
A: 9.27%

Q: With CC(NCCCc1cnn(C)c1)c1ccc(Cl)s1 (stereo not given) as the molecule, how does the cytotoxicity at 10 µM read?
A: 5.29%

Q: For CC(C)(C)c1nc(NS(=O)(=O)c2ccc(F)cc2)no1, which cytotoxicity at 10 µM is on record?
A: 4.71%

Q: With COCC(NC(=O)c1ccc[nH]1)c1cccc(C(F)(F)F)c1 (stereo not given) as the molecule, how does the cytotoxicity at 10 µM read?
A: -2.54%

Q: For CC(C)(C)OC(=O)N1CCCc2ccc(NCc3ncc[nH]3)cc21, which cytotoxicity at 10 µM is on record?
A: -5.99%
